Results taken from ChEMBL document CHEMBL4689842, “EUbOPEN Chemogenomics Library wave 1” (2021).
“And” between values parts separate entries of the source, which are not always exact repeats. Equal values may be shown once.

Tested on: U2OS
Assay: Multiplex assay against U2OS
Assay type: toxicity, cell-based
Conditions: human
Outline: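 Cells were classed with CellPathfinder machine-learning gating, first as Hoechst high-intensity objects or normal cells, then (normal cells) as healthy, pyknosed or fragmented nuclei, and finally (pyknosed cells) as mitotic or apoptotic. Staining of live cells at seeding used Hoechst33342, BioTracker Green Microtubule Cytoskeleton Dye, MitoTracker Red and Annexin V Alexa Fluor 680, with imaging on a CQ1 microscope at 37°C and 5% CO2 after compound addition. Tubulin, mitochondrial-mass and membrane-permeability phenotypes are per cents of healthy-nucleus cells.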

[1] = 12 h, 10 µM, compound concentration 10 uM, replicate 1
[2] = 12 h, 10 µM, compound concentration 10 uM, replicate 2
[3] = 24 h, 10 µM, compound concentration 10 uM, replicate 1
[4] = 24 h, 10 µM, compound concentration 10 uM, replicate 2
[5] = 48 h, 10 µM, compound concentration 10 uM, replicate 1
[6] = 48 h, 10 µM, compound concentration 10 uM, replicate 2
[7] = 12 h, 1 µM, compound concentration 1 uM, replicate 1
[8] = 12 h, 1 µM, compound concentration 1 uM, replicate 2
[9] = 24 h, 1 µM, compound concentration 1 uM, replicate 1
[10] = 24 h, 1 µM, compound concentration 1 uM, replicate 2
[11] = 48 h, 1 µM, compound concentration 1 uM, replicate 1
[12] = 48 h, 1 µM, compound concentration 1 uM, replicate 2

CCOCCn1cc(C(=O)Nc2ccc(-n3nc(-c4cccnc4)cc3C(F)(F)F)cn2)ccc1=O [BI 1935]
Population Apoptotic (%) [1]: 22% and 50% and 42% | Population Healthy Nuclei (%) [1]: 82% and 63% and 91% | Population Hoechst High Intensity Objects (%) [1]: 4% and 8% and 3% | Population Mitotic Cells (%) [1]: 77% and 50% and 57% | Population Normal (%) [1]: 95% and 91% and 96% | Total Cell Count [1]: 162 and 131 and 216 | Population Apoptotic (%) [2]: 28% and 47% and 16% | Population Fragmented Nuclei (%) [2]: 5% and 8% and 12% | Population Healthy Nuclei (%) [2]: 77% and 65% | Population Hoechst High Intensity Objects (%) [2]: 10% and 7% and 9% | Population Mitochondria Different-Phenotype (%) [2]: 22% and 47% and 19% | Population Mitotic Cells (%) [2]: 71% and 52% and 83% | Population Normal (%) [2]: 89% and 92% and 90% | Total Cell Count [2]: 89 and 79 and 129 | Population Apoptotic (%) [3]: 42% and 33% and 27% | Population Healthy Nuclei (%) [3]: 62% and 86% and 91% | Population Hoechst High Intensity Objects (%) [3]: 6% and 3% | Population Mitochondria Different-Phenotype (%) [3]: 51% and 17% and 20% | Population Mitotic Cells (%) [3]: 57% and 66% and 72% | Population Normal (%) [3]: 93% and 96% | Total Cell Count [3]: 147 and 211 and 291 | Population Apoptotic (%) [4]: 46% and 40% and 66% | Population Fragmented Nuclei (%) [4]: 3% and 9% | Population Healthy Nuclei (%) [4]: 82% and 66% | Population Hoechst High Intensity Objects (%) [4]: 7% and 8% | Population Mitochondria Different-Phenotype (%) [4]: 27% and 50% | Population Mitotic Cells (%) [4]: 53% and 60% and 33% | Population Normal (%) [4]: 92% and 91% | Population Tubulin-Different-Phenotype (%) [4]: 27% and 44% and 22% | Total Cell Count [4]: 101 and 92 and 149 | Population Apoptotic (%) [5]: 51% | Population Fragmented Nuclei (%) [5]: 16% | Population Healthy Nuclei (%) [5]: 64% | Population Hoechst High Intensity Objects (%) [5]: 10% | Population Membrane Permeable-Phenotype (%) [5]: 15% | Population Mitochondria Different-Phenotype (%) [5]: 26% | Population Mitotic Cells (%) [5]: 48% | Population Normal (%) [5]: 89% | Population Pyknosed Nuclei (%) [5]: 19% | Population Tubulin-Different-Phenotype (%) [5]: 51% | Total Cell Count [5]: 178 | Population Apoptotic (%) [6]: 52% | Population Fragmented Nuclei (%) [6]: 7% | Population Healthy Nuclei (%) [6]: 73% | Population Hoechst High Intensity Objects (%) [6]: 4% | Population Membrane Permeable-Phenotype (%) [6]: 17% | Population Mitochondria Different-Phenotype (%) [6]: 30% | Population Mitotic Cells (%) [6]: 47% | Population Normal (%) [6]: 95% | Population Tubulin-Different-Phenotype (%) [6]: 40% | Total Cell Count [6]: 114

c1cn2cc(-c3ccc4cn[nH]c4c3)nc(Nc3ccc(N4CCOCC4)cc3)c2n1 [ENTOSPLETINIB]
Population Apoptotic (%) [7]: 32% | Population Fragmented Nuclei (%) [7]: 13% | Population Healthy Nuclei (%) [7]: 66% | Population Hoechst High Intensity Objects (%) [7]: 4% | Population Membrane Permeable-Phenotype (%) [7]: 13% | Population Mitochondria Different-Phenotype (%) [7]: 36% | Population Mitotic Cells (%) [7]: 67% | Population Normal (%) [7]: 95% | Population Pyknosed Nuclei (%) [7]: 20% | Population Tubulin-Different-Phenotype (%) [7]: 41% | Total Cell Count [7]: 172 | Population Apoptotic (%) [8]: 40% | Population Fragmented Nuclei (%) [8]: 16% | Population Healthy Nuclei (%) [8]: 73% | Population Hoechst High Intensity Objects (%) [8]: 5% | Population Membrane Permeable-Phenotype (%) [8]: 10% | Population Mitochondria Different-Phenotype (%) [8]: 23% | Population Mitotic Cells (%) [8]: 60% | Population Normal (%) [8]: 94% | Population Pyknosed Nuclei (%) [8]: 9% | Population Tubulin-Different-Phenotype (%) [8]: 25% | Total Cell Count [8]: 59 | Population Apoptotic (%) [1]: 76% | Population Fragmented Nuclei (%) [1]: 37% | Population Healthy Nuclei (%) [1]: 7% | Population Membrane Permeable-Phenotype (%) [1]: 12% | Population Mitochondria Different-Phenotype (%) [1]: 61% | Population Mitotic Cells (%) [1]: 23% | Population Pyknosed Nuclei (%) [1]: 55% | Population Tubulin-Different-Phenotype (%) [1]: 73% | Total Cell Count [1]: 161 | Population Apoptotic (%) [2]: 92% | Population Fragmented Nuclei (%) [2]: 30% | Population Healthy Nuclei (%) [2]: 2% | Population Hoechst High Intensity Objects (%) [2]: 25% | Population Membrane Permeable-Phenotype (%) [2]: 21% | Population Mitochondria Different-Phenotype (%) [2]: 82% | Population Mitotic Cells (%) [2]: 7% | Population Normal (%) [2]: 74% | Population Pyknosed Nuclei (%) [2]: 67% | Population Tubulin-Different-Phenotype (%) [2]: 78% | Total Cell Count [2]: 56 | Population Apoptotic (%) [9]: 37% | Population Fragmented Nuclei (%) [9]: 12% | Population Healthy Nuclei (%) [9]: 70% | Population Membrane Permeable-Phenotype (%) [9]: 4% | Population Mitochondria Different-Phenotype (%) [9]: 33% | Population Mitotic Cells (%) [9]: 62% | Population Pyknosed Nuclei (%) [9]: 16% | Population Tubulin-Different-Phenotype (%) [9]: 24% | Total Cell Count [9]: 182 | Population Apoptotic (%) [10]: 14% | Population Fragmented Nuclei (%) [10]: 14% | Population Healthy Nuclei (%) [10]: 74% | Population Hoechst High Intensity Objects (%) [10]: 4% | Population Membrane Permeable-Phenotype (%) [10]: 17% | Population Mitochondria Different-Phenotype (%) [10]: 15% | Population Mitotic Cells (%) [10]: 85% | Population Normal (%) [10]: 95% | Population Pyknosed Nuclei (%) [10]: 11% | Population Tubulin-Different-Phenotype (%) [10]: 21% | Total Cell Count [10]: 78 | Population Apoptotic (%) [3]: 70% | Population Fragmented Nuclei (%) [3]: 35% | Population Healthy Nuclei (%) [3]: 6% | Population Hoechst High Intensity Objects (%) [3]: 23% | Population Membrane Permeable-Phenotype (%) [3]: 7% | Population Mitochondria Different-Phenotype (%) [3]: 49% | Population Mitotic Cells (%) [3]: 29% | Population Normal (%) [3]: 76% | Population Pyknosed Nuclei (%) [3]: 57% | Population Tubulin-Different-Phenotype (%) [3]: 53% | Total Cell Count [3]: 186 | Population Apoptotic (%) [4]: 89% | Population Fragmented Nuclei (%) [4]: 33% | Population Healthy Nuclei (%) [4]: 2% | Population Hoechst High Intensity Objects (%) [4]: 26% | Population Membrane Permeable-Phenotype (%) [4]: 8% | Population Mitochondria Different-Phenotype (%) [4]: 36% | Population Mitotic Cells (%) [4]: 10% | Population Normal (%) [4]: 73% | Population Pyknosed Nuclei (%) [4]: 64% | Population Tubulin-Different-Phenotype (%) [4]: 20% | Total Cell Count [4]: 65 | Population Apoptotic (%) [11]: 46% | Population Fragmented Nuclei (%) [11]: 9% | Population Membrane Permeable-Phenotype (%) [11]: 4% | Population Mitochondria Different-Phenotype (%) [11]: 14% | Population Mitotic Cells (%) [11]: 53% | Population Pyknosed Nuclei (%) [11]: 12% | Population Tubulin-Different-Phenotype (%) [11]: 13% | Total Cell Count [11]: 206 | Population Apoptotic (%) [12]: 37% | Population Fragmented Nuclei (%) [12]: 11% | Population Healthy Nuclei (%) [12]: 77% | Population Hoechst High Intensity Objects (%) [12]: 3% | Population Membrane Permeable-Phenotype (%) [12]: 22% | Population Mitochondria Different-Phenotype (%) [12]: 20% | Population Mitotic Cells (%) [12]: 62% | Population Normal (%) [12]: 96% | Population Pyknosed Nuclei (%) [12]: 10% | Population Tubulin-Different-Phenotype (%) [12]: 22% | Total Cell Count [12]: 111 | Population Apoptotic (%) [5]: 59% | Population Fragmented Nuclei (%) [5]: 33% | Population Healthy Nuclei (%) [5]: 7% | Population Hoechst High Intensity Objects (%) [5]: 29% | Population Membrane Permeable-Phenotype (%) [5]: 7% | Population Mitochondria Different-Phenotype (%) [5]: 21% | Population Mitotic Cells (%) [5]: 40% | Population Normal (%) [5]: 70% | Population Pyknosed Nuclei (%) [5]: 58% | Population Tubulin-Different-Phenotype (%) [5]: 16% | Total Cell Count [5]: 232 | Population Apoptotic (%) [6]: 82% | Population Fragmented Nuclei (%) [6]: 34% | Population Healthy Nuclei (%) [6]: 2% | Population Hoechst High Intensity Objects (%) [6]: 28% | Population Membrane Permeable-Phenotype (%) [6]: 20% | Population Mitochondria Different-Phenotype (%) [6]: 30% | Population Mitotic Cells (%) [6]: 17% | Population Normal (%) [6]: 71% | Population Pyknosed Nuclei (%) [6]: 63% | Population Tubulin-Different-Phenotype (%) [6]: 20% | Total Cell Count [6]: 79
